Active and inactive are the calls of the source.
Tests used:
[1] = Cytotoxicity against human HK2 cells assessed as cell viability after 72 hrs by MTT assay; assay type: cell-based, HK-2; conditions: read-out: TC50
In short: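 MTT viability assay in human renal epithelial HK-2 cells. TC50 defined as molar concentration lowering HK-2 viability by 50%.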

[2] = Antipyroptotic activity in PMA-differentiated and LPS-primed human THP1 cells assessed as decrease in ATP-induced pyroptosis measured as LDH activity at 10 uM after 1 hrs by colorimetric assay; assay type: functional; conditions: THP-1, 1 h
[3] = cysteamine reactivity assessed as second-order reaction rate constant in PBS at pH 7.4 and […] by DTNB spectrophotometric assay
[4] = Antipyroptotic activity in PMA-differentiated and LPS-primed human THP1 cells assessed as decrease in ATP-induced pyroptosis measured as LDH activity after 1 hrs pretreated with 5 mM ATP for 1 hr by colorimetric assay; assay type: functional, cell-based; conditions: thp-1
In short: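 PMA-differentiated, LPS-primed THP-1 cells pre-treated 1 h with compound (0.001-10 μM), then ATP 5 mM for 1 h. LDH in collected supernatant read colorimetrically; output as decrease of cell death vs vehicle. EC50 taken as concentration giving 50% of maximal possible effect. Mean±SEM of at least four experiments in triplicate.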

Caspase-1 (Homo sapiens) [5] = target: T1, Caspase-1 (Homo sapiens) (UniProt P29466); assay: Inhibition of caspase 1 (unknown origin) using N-acetyl-Tyr-Val-Ala-Asp-para-nitroanilide substrate assessed as rate of para-nitroanilide release after 15 to 60 mins preincubation by spectrophotometric assay
T1 sequence (whole entry): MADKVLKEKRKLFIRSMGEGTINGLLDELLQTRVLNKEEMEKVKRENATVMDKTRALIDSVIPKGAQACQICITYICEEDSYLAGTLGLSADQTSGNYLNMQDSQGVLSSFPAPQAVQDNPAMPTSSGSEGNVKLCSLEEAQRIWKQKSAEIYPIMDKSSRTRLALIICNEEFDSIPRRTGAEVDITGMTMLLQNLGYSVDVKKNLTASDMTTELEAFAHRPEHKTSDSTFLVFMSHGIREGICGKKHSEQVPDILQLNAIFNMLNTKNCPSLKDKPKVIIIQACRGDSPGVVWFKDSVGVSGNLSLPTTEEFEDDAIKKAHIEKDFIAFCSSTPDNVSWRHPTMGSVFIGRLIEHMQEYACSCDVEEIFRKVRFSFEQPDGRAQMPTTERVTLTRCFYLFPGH
In short: (§1)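 Caspase-1 from THP-1 cell cultures (50 U) pre-incubated 15-60 min with compound at 0.01-10 μM, then activity followed continuously by pNA release from Ac-YVAD-pNA (200 μM; 1 h) at 405 nm. kobs at each concentration used to obtain kinact (irreversible first-order rate) and Ki = k-1/k1.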

Caspase-1 = target: T2, Caspase-1 (Homo sapiens, UniProt P29466); assay: (§2) Inhibition of caspase 1 (unknown origin) using N-acetyl-Tyr-Val-Ala-Asp-para-nitroanilide substrate assessed as rate of para-nitroanilide release by spectrophotometric assay; in short: as §1
T2 sequence (P29466 whole entry): T1 sequence (whole entry)

Caspase-1 (Homo sapiens) [6] = target: T1, Caspase-1 (Homo sapiens); assay: as §2; in short: as §1
Caspase-1 (Homo sapiens) [7] = target: T1, Caspase-1 (Homo sapiens); assay: Inhibition of caspase 1 (unknown origin) using N-acetyl-Tyr-Val-Ala-Asp-para-nitroanilide substrate assessed as rate of para-nitroanilide release at 0.01 to 10 uM by spectrophotometric assay; conditions: TDE = time-dependent effect; in short: as §1
[8] = target: NACHT, LRR and PYD domains-containing protein 3 (Homo sapiens) (UniProt Q96P20); assay: Inhibition of recombinant NLRP3-ATPase (unknown origin) assessed as hydrolysis of ATP at 10 uM
In short: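 Recombinant NLRP3 (0.01 μg) pre-incubated 15 min with compound (10 μM); ATP 250 μM then added and incubated 1 h at 37 °C. ATP hydrolysis quantified as Pi content by colorimetric phosphate detection. Expressed as % inhibition vs vehicle; mean±SEM of ≥3 experiments in duplicate.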

[9] = (§3) Antipyroptotic activity in PMA-differentiated and LPS-primed human THP1 cells assessed as decrease in nigericin-induced pyroptosis measured as LDH activity after 1 hrs pretreated with 10 uM nigericin for 1.5 hrs by colorimetric assay; assay type: functional, cell-based; conditions: thp-1
In short: (§4)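 Differentiated (PMA) and LPS-primed THP-1 cells received compound at 0.001-10 μM 1 h ahead of nigericin (10 μM, 1.5 h). Supernatant LDH activity measured by colorimetric assay, expressed as decrease of cell death vs vehicle alone; pEC50 derived from concentration-response curves. Mean±SEM, ≥4 experiments in triplicate.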

THP-1 = assay: as §3; assay type: functional, cell-based; in short: as §4
Caspase-1 (Homo sapiens) [10] = target: T1, Caspase-1 (Homo sapiens); assay: Inhibition of caspase 1 (unknown origin) using N-acetyl-Tyr-Val-Ala-Asp-para-nitroanilide substrate assessed as rate of para-nitroanilide release at 10 uM by spectrophotometric assay
In short: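 Caspase-1 enzyme from THP-1 cultures (50 U) pre-incubated 15 min with compound (10 μM) in reaction buffer at 37 °C. Ac-YVAD-pNA substrate (200 μM) added; pNA release monitored continuously at 405 nm over 1 h. Reported as % inhibition vs vehicle; mean±SEM, ≥3 experiments in duplicate.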

[11] = Activation of KIea[1/Nrf2 pathway in human THP1 cells assessed as HMOX1 marker gene expression level at 10 uM after 2 hrs by RT-PCR analysis; assay type: functional, cell-based; conditions: THP-1
[12] = Activation of Keap1-Nrf2 pathway in human THP1 cells assessed as NFE2L2 marker gene expression level at 10 uM after 2 hrs by RT-PCR analysis; assay type: functional, cell-based; conditions: THP-1

NACHT, LRR and PYD domains-containing protein 3 (Homo sapiens), sequence (Q96P20 whole entry, the tested form may be a part): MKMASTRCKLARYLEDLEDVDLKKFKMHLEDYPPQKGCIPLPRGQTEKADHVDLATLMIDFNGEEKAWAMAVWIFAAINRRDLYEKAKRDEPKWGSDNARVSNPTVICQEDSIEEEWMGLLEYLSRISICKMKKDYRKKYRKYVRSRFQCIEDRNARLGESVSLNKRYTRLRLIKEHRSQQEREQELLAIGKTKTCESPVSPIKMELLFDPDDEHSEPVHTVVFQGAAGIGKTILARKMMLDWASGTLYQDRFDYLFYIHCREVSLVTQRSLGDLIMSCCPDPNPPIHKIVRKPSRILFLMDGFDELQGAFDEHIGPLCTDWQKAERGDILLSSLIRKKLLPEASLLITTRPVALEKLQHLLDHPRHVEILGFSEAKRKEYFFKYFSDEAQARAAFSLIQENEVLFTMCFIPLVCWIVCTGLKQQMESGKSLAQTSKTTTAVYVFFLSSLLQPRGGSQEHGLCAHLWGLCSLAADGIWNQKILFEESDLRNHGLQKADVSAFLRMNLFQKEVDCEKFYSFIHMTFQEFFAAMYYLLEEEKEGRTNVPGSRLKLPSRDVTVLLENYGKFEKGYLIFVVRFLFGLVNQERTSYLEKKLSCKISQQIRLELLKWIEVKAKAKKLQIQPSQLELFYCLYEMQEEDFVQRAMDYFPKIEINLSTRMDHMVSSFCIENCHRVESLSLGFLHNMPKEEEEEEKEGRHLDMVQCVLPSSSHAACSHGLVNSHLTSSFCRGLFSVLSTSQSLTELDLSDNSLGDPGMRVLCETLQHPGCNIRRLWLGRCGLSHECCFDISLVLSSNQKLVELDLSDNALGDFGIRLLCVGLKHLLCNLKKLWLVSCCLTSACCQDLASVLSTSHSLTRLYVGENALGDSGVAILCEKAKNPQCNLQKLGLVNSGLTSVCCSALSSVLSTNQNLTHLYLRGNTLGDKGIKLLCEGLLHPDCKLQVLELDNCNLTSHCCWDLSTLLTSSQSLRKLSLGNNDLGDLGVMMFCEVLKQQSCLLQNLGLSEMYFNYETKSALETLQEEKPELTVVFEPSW

Compound	CC50 at 72 h [1]	inhibition at 10 µM [2]	also measured
C=C(C#N)C(O)c1c(Cl)cccc1Cl (configuration not stated)	16.3 µM	51.5%	–
C=C(C(=O)OCC)C(O)c1ccc(Cl)cc1 (configuration not stated)	34.9 µM	50.5%	–
C=C(C(=O)OCC)C(OCCC(=O)OCC)c1ccccc1Cl (configuration not stated)	> 100 µM	58.3%	–
C=C1C(=O)O[C@@H]2C3O[C@]3(C)CC/C=C(\C)CC[C@@H]12 (some centres not stated)	20.1 µM	100%	k2 [3]: 47.9 M⁻¹ s⁻¹; pEC50 [4]: 6.9; inhibition (Caspase-1 (Homo sapiens) [5]): Dose-dependent effect; Ki (Caspase-1): 10.6 µM; Kinact (Caspase-1 (Homo sapiens) [6]): 4 s⁻¹; inhibition (Caspase-1 (Homo sapiens) [7]): tde; inhibition [8]: 25.9%; pEC50 [9]: 6.3; inhibition (THP-1): Dose-dependent effect
C=C(C(=O)O)C(O)c1ccccc1Cl (configuration not stated)	> 100 µM	42%	k2 [3]: 0.117 M⁻¹ s⁻¹; inhibition [8]: 80.2%
CCOC(=O)/C(=C/I)C(O)c1ccccc1Cl (configuration not stated)	6.4 µM	5.1%	–
C=C(C(=O)OCC)C(O)C1CCCCC1 (configuration not stated)	> 100 µM	64.3%	–
CCOC(=O)/C(=C\I)C(O)c1ccccc1Cl (configuration not stated)	5.9 µM	17.6%	–
C=C(C(=O)OCC)C(O)c1ccccn1 (configuration not stated)	53.4 µM	54.3%	–
CCOC(=O)C(C)C(O)c1ccccc1Cl (configuration not stated)	75.5 µM	1.6%	–
C=C(C(=O)OCC)C(O)c1c(Cl)cccc1Cl (configuration not stated)	45.2 µM	76.6%	–
C=C(C(=O)OCC)C(O)c1ccccc1Br (configuration not stated)	55.9 µM	53.7%	–
C=C(C#N)C(O)c1ccccc1F (configuration not stated)	12.9 µM	30.5%	–
C=C(C#N)C(O)c1cccc2ccccc12 (configuration not stated)	10.1 µM	53.5%	–
CCOC(=O)/C(=C\c1ccccc1)C(O)c1ccccc1Cl (configuration not stated)	> 100 µM	52.5%	k2 [3]: 0.588 M⁻¹ s⁻¹
C=C(C#N)C(O)c1ccccn1 (configuration not stated)	20.5 µM	52.7%	–
C=C(C(=O)OCC)C(OCCC(=O)OCC)c1ccc(Cl)cc1Cl (configuration not stated)	> 100 µM	43.9%	pEC50 [4]: 7.1; pEC50 [9]: 6.7; inhibition (THP-1): Dose-dependent effect
C/C=C(/C(=O)OCC)C(O)c1ccccc1Cl (configuration not stated)	73.8 µM	31.8%	pEC50 [4]: 6.9; pEC50 [9]: 6.8; inhibition (THP-1): Dose-dependent effect
C=C(C(=O)OCC)C(O)c1ccccc1 (configuration not stated)	64.5 µM	45.8%	k2 [3]: 0.524 M⁻¹ s⁻¹

Compound	CC50 at 72 h [1]	inhibition at 10 µM [2]	also measured
C=C(C#N)C(O)c1ccccc1 (configuration not stated)	22.3 µM	54.1%	–
C=C(C(=O)OCC)C(O)c1cc(Cl)cc(Cl)c1 (configuration not stated)	18.8 µM	78.4%	–
C=C(C#N)C(O)c1ccccc1Cl (configuration not stated)	11.6 µM	83%	k2 [3]: 0.777 M⁻¹ s⁻¹; inhibition (Caspase-1 (Homo sapiens) [10]): 36.2%; inhibition [8]: 80.5%
C/C=C(\C(=O)OCC)C(O)c1ccccc1Cl (configuration not stated)	80.1 µM	36.2%	k2 [3]: 0.126 M⁻¹ s⁻¹; pEC50 [4]: 7; inhibition (Caspase-1 (Homo sapiens) [10]): 25.4%; inhibition [8]: 23.3%; pEC50 [9]: 6.3; inhibition (THP-1): Dose-dependent effect
C=C(C(=O)NCCC)C(O)c1ccccc1Cl (configuration not stated)	83.5 µM	31.2%	k2 [3]: 0.126 M⁻¹ s⁻¹
C=C(C#N)C(O)c1ccccc1Br (configuration not stated)	21.8 µM	81.3%	–
C=C(C(=O)OCC)C(OCCC(=O)OCC)c1c(Cl)cccc1Cl (configuration not stated)	> 100 µM	68.8%	pEC50 [4]: 6.9; pEC50 [9]: 6.9; inhibition (THP-1): Dose-dependent effect
CCOC(=O)/C(=C/c1ccccc1)C(O)c1ccccc1Cl (configuration not stated)	> 100 µM	55.5%	–
C=C(C(=O)OCC)C(O)c1cccc(Cl)c1 (configuration not stated)	28.9 µM	44.8%	–
C=C(C#N)C(O)c1ccccc1[N+](=O)[O-] (configuration not stated)	3.6 µM	97.9%	–
C=C(C#N)C(O)c1ccc(Cl)cc1Cl (configuration not stated)	36.4 µM	14.1%	–
C=C(C(=O)OCC)C(O)c1ccccc1C (configuration not stated)	56.7 µM	37.8%	–
C=C(C(=O)OCC)C(O)c1ccccc1Cl (configuration not stated)	67 µM	75.1%	k2 [3]: 0.866 M⁻¹ s⁻¹; pEC50 [4]: 6.9; Activity [11]: Active; inhibition (Caspase-1 (Homo sapiens) [5]): Dose-dependent effect; Ki (Caspase-1): 9.6 µM; Kinact (Caspase-1 (Homo sapiens) [6]): 3.2 s⁻¹; inhibition (Caspase-1 (Homo sapiens) [7]): tde; Activity [12]: Active; inhibition [8]: 51.8%; pEC50 [9]: 6.8; inhibition (THP-1): Dose-dependent effect
C=C(C(=O)CC)C(O)c1ccccc1Cl (configuration not stated)	1.9 µM	12.1%	k2 [3]: 7.16 M⁻¹ s⁻¹
C=C(C(=O)OCC)C(O)c1ccccc1F (configuration not stated)	25.4 µM	82.3%	pEC50 [4]: 6.8; pEC50 [9]: 6.6; inhibition (THP-1): Dose-dependent effect
C=C(C(=O)OCC)C(O)c1ccccc1OC (configuration not stated)	45.8 µM	26.8%	k2 [3]: 0.423 M⁻¹ s⁻¹
C=C(C(=O)OCC)C(C)O (configuration not stated)	22.5 µM	59.6%	–
C=C(C(=O)OCC)C(O)c1ccc(Cl)cc1Cl (configuration not stated)	70.5 µM	72.4%	–
C=C(C(=O)OCC)C(O)c1ccccc1[N+](=O)[O-] (configuration not stated)	7.8 µM	63.7%	pEC50 [4]: 6.5; pEC50 [9]: 6.7; inhibition (THP-1): Dose-dependent effect

Source: ChEMBL document CHEMBL3351787, “Electrophilic warhead-based design of compounds preventing NLRP3 inflammasome-dependent pyroptosis” (J Med Chem, 2014)
